Activity calls are given as the source filed them. No cut-off for these calls is given here.
Assays:
Plasmodium falciparum [1] = assay: Effective dose against chloroquine-resistant Plasmodium falciparum FcB1R; type: functional
Procedure, shortened: (§1)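 Asynchronous cultures in human erythrocytes (0.5% parasitemia, 1% hematocrit) received serially diluted drug, DMSO ≤0.1%. After 24 h at 37 °C, 0.5 μCi [3H]hypoxanthine was added and incubation continued another 24 h. Growth inhibition was taken versus drug-free control, ED50 read from the concentration–response curve, and reported as mean of ≥3 independent experiments.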

[2] = biological target: T1, Glutathione reductase, mitochondrial (Homo sapiens) (UniProt P00390); assay: Competitive inhibition of human Glutathione Reductase
T1 sequence (whole entry): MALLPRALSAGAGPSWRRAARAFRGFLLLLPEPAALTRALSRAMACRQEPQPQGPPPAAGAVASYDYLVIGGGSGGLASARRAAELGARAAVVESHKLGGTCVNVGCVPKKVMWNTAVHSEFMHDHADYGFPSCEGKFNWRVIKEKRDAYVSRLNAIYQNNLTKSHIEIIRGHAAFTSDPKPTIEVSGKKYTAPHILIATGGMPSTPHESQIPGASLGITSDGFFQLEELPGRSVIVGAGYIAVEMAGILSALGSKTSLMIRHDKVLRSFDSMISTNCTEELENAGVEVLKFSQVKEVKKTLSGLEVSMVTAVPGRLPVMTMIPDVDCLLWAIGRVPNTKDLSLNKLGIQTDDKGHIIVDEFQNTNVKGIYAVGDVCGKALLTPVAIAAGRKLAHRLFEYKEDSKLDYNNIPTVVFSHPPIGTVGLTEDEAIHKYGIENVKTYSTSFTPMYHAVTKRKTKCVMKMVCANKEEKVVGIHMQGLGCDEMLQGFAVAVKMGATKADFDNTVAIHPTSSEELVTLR

[3] = biological target: T2, Glutathione reductase, mitochondrial (Homo sapiens, UniProt P00390); assay: In vitro inhibition of human Glutathione Reductase
T2 sequence (P00390 whole entry): T1 sequence (whole entry)
Procedure, shortened: (§2)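 Recombinant purified GR (about 5 mU/ml) with 100 μM NADPH in 47 mM potassium phosphate, 200 mM KCl, 1 mM EDTA, pH 6.9, at 25 °C. Enzyme, NADPH and inhibitor are premixed and the reaction is started with 100 μM GSSG. NADPH loss is read at 340 nm. IC50 is taken from increasing inhibitor concentrations in 1% final DMSO, run in duplicate.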

Glutathione reductase = Glutathione reductase (Plasmodium falciparum 3D7, UniProt O15770); assay: In vitro inhibition of Plasmodium falciparum Glutathione Reductase; set-up: species or system FcB1; procedure, shortened: as §2
[4] = biological target: Glutathione reductase (Plasmodium falciparum 3D7) (UniProt O15770); assay: Competitive inhibition of Plasmodium falciparum Glutathione Reductase; details: Plasmodium falciparum FcB1
[5] = Susceptibility of compound to hydrolysis at 37 degrees C at pH 5.0 acetate medium; type: ADME
Procedure, shortened: (§3)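 Prodrug (100 μM final, from 1 mM stock in 10% aqueous DMSO) is incubated at 37 °C in pH 7.4 phosphate buffer (150 mM NaCl, 4 mM NaH₂PO₄, 25 mM NaHCO₃) or pH 5.0 acetate (150 mM NaCl, 10 mM NaOAc). Half-life of ester disappearance is found by HPLC as the mean of two determinations.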

[6] = Susceptibility of compound to hydrolysis at 37 degrees C at pH 7.4 phosphate buffer; type: ADME; procedure, shortened: as §3
[7] = Susceptibility of compound to hydrolysis at 37 degrees C for RPMI-10% human serum; type: ADME; details: RPMI with 10% human serum
Procedure, shortened: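 Prodrug (100 μM final, from 1 mM stock in 10% aqueous DMSO) is held in RPMI with 10% human serum at 37 °C and sampled from 0 to 77.5 h. Samples are mixed with EtOH plus internal reference, centrifuged, and the supernatant is analysed by HPLC. Half-life of ester disappearance is the mean of two determinations.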

[8] = biological target: T1, Glutathione reductase, mitochondrial (Homo sapiens); assay: In vitro inhibition of human Glutathione Reductase; Not active; procedure, shortened: as §2
[9] = biological target: Glutathione reductase (Plasmodium falciparum 3D7) (UniProt O15770); assay: In vitro inhibition of Plasmodium falciparum Glutathione Reductase; Not active; details: Plasmodium falciparum FcB1; procedure, shortened: as §2
[10] = biological target: Glutathione reductase (Plasmodium falciparum K1) (UniProt Q94655); assay: Effect on glutathione reductase activity of chloroquine-resistant Plasmodium falciparum K1 in culture after 24 hrs treatment at 150 nM conc; type: functional
Procedure, shortened: (§4)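 After 24 h exposure of synchronized K1 ring cultures, parasites were saponin-isolated and freeze-thaw extracts prepared. GR activity was assayed at 25 °C with 100 μM NADPH and 100 μM GSSG in 47 mM potassium phosphate, 200 mM KCl, 1 mM EDTA, pH 6.9, following NADPH consumption at 340 nm.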

[11] = biological target: Glutathione reductase (Plasmodium falciparum K1) (UniProt Q94655); assay: Effect on glutathione reductase activity of chloroquine-resistant Plasmodium falciparum K1 in culture after 24 hrs treatment at 30 nM conc; type: functional; procedure, shortened: as §4
[12] = biological target: T3, Glutathione S-transferase (Plasmodium falciparum) (UniProt Q8ILQ7); assay: Effect on glutathione S-transferase (GST) activity of chloroquine-resistant Plasmodium falciparum K1 in culture after 24 hrs treatment at 500 nM conc; type: functional
T3 sequence (whole entry): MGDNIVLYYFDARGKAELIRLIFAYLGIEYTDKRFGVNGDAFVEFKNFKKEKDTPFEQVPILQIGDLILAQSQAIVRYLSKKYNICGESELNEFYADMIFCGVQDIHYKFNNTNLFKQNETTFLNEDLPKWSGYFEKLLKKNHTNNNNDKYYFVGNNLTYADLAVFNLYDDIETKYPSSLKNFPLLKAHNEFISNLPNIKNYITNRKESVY
Procedure, shortened: (§5)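 K1 ring-stage cultures (sorbitol-synchronized, 5% hematocrit, 3.7% parasitemia) treated 24 h. Parasites were released with 0.02% saponin (10 min, 37 °C), freeze-thawed three times and the supernatant assayed. GST activity was read spectrophotometrically at 340 nm with 0.5 mM CDNB and 1 mM GSH in 100 mM potassium phosphate, 1 mM EDTA, pH 6.5. Reported as mU/mg protein.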

[13] = biological target: T3, Glutathione S-transferase (Plasmodium falciparum); assay: Effect on glutathione S-transferase (GST) activity of chloroquine-resistant Plasmodium falciparum K1 in culture after 24 hrs treatment at 150 nM conc; type: functional; procedure, shortened: as §5
[14] = biological target: T3, Glutathione S-transferase (Plasmodium falciparum); assay: Effect on glutathione S-transferase (GST) activity of chloroquine-resistant Plasmodium falciparum K1 in culture after 24 hrs treatment at 30 nM conc; type: functional; procedure, shortened: as §5
Mus musculus [15] = assay: Percentage of parasitaemia on day 11 in mice infected with Plasmodium berghei (ip, 40 mg/kg); type: functional
Procedure, shortened: (§6)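 Female Swiss CD-1 mice (four-week-old, 20–25 g, three per group) are infected ip with about 10⁷ P. berghei ANKA 65 parasitized erythrocytes from a donor. On the day of infection they receive 40 mg/kg orally in 100% DMSO, then daily ip for 4 days. Parasitemia is counted daily. Controls get DMSO only.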

Mus musculus [16] = assay: Percentage of parasitaemia on day 18 in mice infected with Plasmodium berghei (ip, 40 mg/kg); type: functional; procedure, shortened: as §6
Mus musculus [17] = assay: Percentage of parasitaemia on day 4 in mice infected with Plasmodium berghei (ip, 40 mg/kg); type: functional; procedure, shortened: as §6
Mus musculus [18] = assay: Percentage excess MST, when used as the chlorohydrate in mice infected with Plasmodium berghei (i.p., 40 mg/kg); type: functional; details: route intraperitoneal
Procedure, shortened: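 Female Swiss CD-1 mice (four weeks, 20–25 g), three per group, were infected ip with about 10^7 P. berghei ANKA parasitized erythrocytes. Dosing was 40 mg/kg in 100% DMSO, given orally at infection, then ip over the following 4 days. Parasitemia was counted daily. Activity was scored as percentage excess mean survival time over DMSO-treated infected controls.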

Plasmodium falciparum [19] = assay: In vitro efficacy for chloroquine-resistant Plasmodium falciparum W2; type: functional; details: read-out: ED50 (the source's name); procedure, shortened: as §1
Plasmodium falciparum [20] = assay: Effect on nucleic acid of chloroquine-resistant Plasmodium falciparum K1 culture after 24 hrs at 30 nM; type: functional
Procedure, shortened: (§7)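 Synchronized K1 ring cultures were treated 24 h, then saponin-isolated and freeze-thawed. Extract was diluted in 150 mM KH2PO4, pH 8.0, and nucleic acid and protein were estimated from absorbance at 260 and 280 nm. Protein was also measured by dye-binding assay with BSA standard.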

Plasmodium falciparum [21] = assay: Effect on nucleic acid of chloroquine-resistant Plasmodium falciparum K1 culture after 24 hrs at 500 nM; type: functional; procedure, shortened: as §7
Plasmodium falciparum [22] = assay: Effect on protein of chloroquine-resistant Plasmodium falciparum K1 culture after 24 hrs at 150 nM; type: functional; procedure, shortened: as §7
Plasmodium falciparum [23] = assay: Effect on protein of chloroquine-resistant Plasmodium falciparum K1 culture after 24 hrs at 30 nM; type: functional; procedure, shortened: as §7
Plasmodium falciparum [24] = assay: Effect on protein of chloroquine-resistant Plasmodium falciparum K1 culture after 24 hrs at 500 nM; type: functional; procedure, shortened: as §7
Plasmodium falciparum [25] = assay: In vitro efficacy for chloroquine-resistant Plasmodium falciparum FcB1; type: functional; details: read-out: ED50 (the source's name); procedure, shortened: as §1
Plasmodium falciparum [26] = assay: In vitro efficacy for chloroquine-resistant Plasmodium falciparum K1; type: functional; details: read-out: ED50 (the source's name); procedure, shortened: as §1
Plasmodium falciparum [27] = assay: Effect on glutathione reductase activity of chloroquine-resistant Plasmodium falciparum K1 culture after 24 hrs at 500 nM; type: functional; procedure, shortened: as §4
Plasmodium falciparum [28] = assay: Effect on glutathione content of chloroquine-resistant Plasmodium falciparum K1 culture after 24 hrs at 150 nM; type: functional
Procedure, shortened: (§8)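 Sorbitol-synchronized K1 rings (5% hematocrit, 3.7% parasitemia) exposed 24 h, then saponin-lysed and freeze-thawed. Extract (40 μL) was deproteinized with 2 volumes of 5% sulfosalicylic acid. Total glutathione was measured by GR-coupled DTNB-GSH recycling against a GSH standard curve. Expressed as nmol/mg protein.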

Plasmodium falciparum [29] = assay: Effect on glutathione content of chloroquine-resistant Plasmodium falciparum K1 culture after 24 hrs at 30 nM; type: functional; procedure, shortened: as §8
Plasmodium falciparum [30] = assay: Effect on glutathione content of chloroquine-resistant Plasmodium falciparum K1 culture after 24 hrs at 500 nM; type: functional; procedure, shortened: as §8
Plasmodium falciparum [31] = assay: Effect on nucleic acid of chloroquine-resistant Plasmodium falciparum K1 culture after 24 hrs at 150 nM; type: functional; procedure, shortened: as §7
Plasmodium falciparum [32] = assay: In vitro efficacy for chloroquine-sensitive Plasmodium falciparum D6; details: read-out: ED50 (the source's name)
Plasmodium falciparum [33] = assay: In vitro efficacy for chloroquine-sensitive Plasmodium falciparum F32; details: read-out: ED50 (the source's name)
Plasmodium falciparum [34] = assay: In vitro efficacy for chloroquine-sensitive Plasmodium falciparum Thai strain; details: read-out: ED50 (the source's name)
[35] = read-out: ED50 (the source's name)

Sequence of Glutathione reductase (O15770 whole entry): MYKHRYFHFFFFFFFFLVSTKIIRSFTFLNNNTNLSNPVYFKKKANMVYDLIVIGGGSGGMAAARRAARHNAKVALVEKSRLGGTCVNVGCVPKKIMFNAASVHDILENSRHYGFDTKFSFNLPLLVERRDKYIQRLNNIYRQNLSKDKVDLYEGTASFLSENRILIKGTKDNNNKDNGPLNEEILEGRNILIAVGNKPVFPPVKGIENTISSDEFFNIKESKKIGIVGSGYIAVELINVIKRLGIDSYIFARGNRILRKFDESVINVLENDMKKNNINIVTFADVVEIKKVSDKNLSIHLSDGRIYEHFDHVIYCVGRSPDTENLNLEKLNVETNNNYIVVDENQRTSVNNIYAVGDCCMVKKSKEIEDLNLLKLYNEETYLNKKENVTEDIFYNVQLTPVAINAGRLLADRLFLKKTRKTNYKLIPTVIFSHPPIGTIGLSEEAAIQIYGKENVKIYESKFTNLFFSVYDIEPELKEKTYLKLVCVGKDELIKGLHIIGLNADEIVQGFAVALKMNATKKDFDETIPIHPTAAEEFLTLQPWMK
Sequence of Glutathione reductase (Plasmodium falciparum 3D7) (O15770 whole entry): as above
Sequence of Glutathione reductase (Plasmodium falciparum K1) (Q94655 whole entry): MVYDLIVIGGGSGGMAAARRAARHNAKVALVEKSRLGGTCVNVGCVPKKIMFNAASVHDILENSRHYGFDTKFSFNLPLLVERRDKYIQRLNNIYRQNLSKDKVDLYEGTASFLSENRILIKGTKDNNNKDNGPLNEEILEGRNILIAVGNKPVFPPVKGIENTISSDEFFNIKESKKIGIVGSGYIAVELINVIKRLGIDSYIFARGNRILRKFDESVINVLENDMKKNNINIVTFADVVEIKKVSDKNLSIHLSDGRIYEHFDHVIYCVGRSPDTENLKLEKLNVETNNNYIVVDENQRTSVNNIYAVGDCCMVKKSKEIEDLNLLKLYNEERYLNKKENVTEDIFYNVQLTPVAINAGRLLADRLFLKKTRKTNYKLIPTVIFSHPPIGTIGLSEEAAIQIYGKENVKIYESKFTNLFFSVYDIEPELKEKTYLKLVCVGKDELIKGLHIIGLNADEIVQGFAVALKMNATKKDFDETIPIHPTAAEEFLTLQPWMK

SMILES: CC1=C(CCCCC(=O)OCc2cc(NC(=O)CN3CCCCC3)cc(Nc3ccnc4cc(Cl)ccc34)c2)C(=O)c2ccccc2C1=O
- EC50 (Plasmodium falciparum [1]; [35]): 47000 nM

SMILES: CC1=C(CCCCCC(=O)O)C(=O)c2ccccc2C1=O
- Ki.c [2]: 1900 nM
- IC50 [3]: 2600 nM
- EC50 (Plasmodium falciparum [1]; [35]): 3500 nM
- IC50 (Glutathione reductase): 500 nM
- Ki.c [4]: 500 nM

SMILES: COC(=O)CCCCCC1=C(C)C(=O)c2ccccc2C1=O
- half-life [5]: 0.5 h
- half-life [6]: 1 h
- half-life [7]: > 3 h
- NA [8]: inactive
- EC50 (Plasmodium falciparum [1]; [35]): 10800 nM
- NA [9]: inactive

SMILES: CC1=C(CCCCCC(=O)O)C(=O)c2c(O)cccc2C1=O
- Ki.c [2]: 750 nM
- IC50 [3]: 750 nM
- EC50 (Plasmodium falciparum [1]; [35]): 8200 nM
- IC50 (Glutathione reductase): 1300 nM
- Ki.c [4]: 2300 nM

SMILES: CCN(CCCC(C)Nc1ccnc2cc(Cl)ccc12)CCOC(=O)CCCCCC1=C(C)C(=O)c2ccccc2C1=O (stereo not given)
- half-life [5]: > 80 h
- half-life [6]: > 80 h
- half-life [7]: > 80 h
- EC50 (Plasmodium falciparum [1]; [35]): 107 nM

SMILES: CC1=C(CCCCC(=O)O)C(=O)c2ccccc2C1=O
- Ki.c [2]: 1.8
- IC50 [3]: 2700 nM
- EC50 (Plasmodium falciparum [1]; [35]): 2800 nM
- IC50 (Glutathione reductase): 4000 nM
- Ki.c [4]: 3100 nM

SMILES: CC1=C(CCCCCC(=O)OCc2cc(NC(=O)CN3CCCCC3)cc(Nc3ccnc4cc(Cl)ccc34)c2)C(=O)c2ccccc2C1=O
- half-life [5]: > 80 h
- half-life [6]: > 80 h
- half-life [7]: > 80 h
- GR activity [10]: 8 mU mg-1
- GR activity [11]: 30 mU mg-1
- GST activity [12]: 9.5 mU mg-1
- GST activity [13]: 4.3 mU mg-1
- GST activity [14]: 3.7 mU mg-1
- Parasitaemia (Mus musculus [15]): 9%
- Parasitaemia (Mus musculus [16]): 48%
- Parasitaemia (Mus musculus [17]): <0.1%
- Excess MST (Mus musculus [18]): 178%
- EC50 (Plasmodium falciparum [1]; read-out: ED50): 23.1 nM
- EC50 (Plasmodium falciparum [19]): 26.4 nM
- Nucleic acids (Plasmodium falciparum [20]): 89 ng/mg
- Nucleic acids (Plasmodium falciparum [21]): 81 ng/mg
- Protein (Plasmodium falciparum [22]): 0.6 mg/mL
- Protein (Plasmodium falciparum [23]): 1.1 mg/mL
- Protein (Plasmodium falciparum [24]): 0.4 mg/mL
- EC50 (Plasmodium falciparum [25]): 23.1 nM
- EC50 (Plasmodium falciparum [26]): 29.3 nM
- GR activity (Plasmodium falciparum [27]): 6 mU mg-1
- Glutathione (Plasmodium falciparum [28]): <1 nM/mg
- Glutathione (Plasmodium falciparum [29]): 14.8 nM/mg
- Glutathione (Plasmodium falciparum [30]): <1 nM/mg
- Nucleic acids (Plasmodium falciparum [31]): 79 ng/mg
- EC50 (Plasmodium falciparum [32]): 27.7 nM
- EC50 (Plasmodium falciparum [33]): 25.8 nM
- EC50 (Plasmodium falciparum [34]): 36.5 nM
